ChEMBL document CHEMBL1165950, “Design and synthesis of new potent anticancer pyrazoles with high FLT3 kinase inhibitory selectivity” (Bioorg Med Chem, 2010)

Key:
Format in all cases: functional
SW-620 = experiment: Cytotoxicity against human SW620 cells assessed as cell growth at 10 uM after 48 hrs by sulforhodamine B assay; conditions: SW-620, 48 h, read-out: Activity
NCI-H460 = experiment: Cytotoxicity against human NCI-H460 cells assessed as cell growth at 10 uM; conditions: read-out: Activity
Outline: (§1)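 NCI-60 screen: cells grown in RPMI 1640 with 5% FBS and 2 mM L-glutamine, plated at 5000–40,000 cells/well according to doubling time, and preincubated 24 h at 37 °C, 5% CO2. The single 10 µM dose (DMSO stock) was added, then incubated 48 h. Cells were TCA-fixed and stained with 0.4% SRB, read at 515 nm, and growth % calculated against time-zero and control plates.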

SK-OV-3 [1] = experiment: Cytotoxicity against human SKOV3 cells assessed as cell growth at 10 uM after 48 hrs by sulforhodamine B assay; conditions: SK-OV-3, 48 h, read-out: Activity
HCT-15 [2] = experiment: Cytotoxicity against human HCT15 cells assessed as cell growth at 0.001 uM after 48 hrs by sulforhodamine B assay; conditions: HCT-15, 48 h, read-out: Activity
NCI-H522 = experiment: Cytotoxicity against human NCI-H522 cells assessed as cell growth at 10 uM after 48 hrs by sulforhodamine B assay; conditions: NCI-H522, 48 h, read-out: Activity
A498 = experiment: Cytotoxicity against human A498 cells assessed as cell growth at 100 nM after 48 hrs by sulforhodamine B assay; conditions: A498, 48 h, read-out: Activity
Outline: (§2)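 NCI-60 five-dose screen. Cells were grown in RPMI 1640 with 5% FBS and 2 mM L-glutamine, plated at 5000–40,000 cells/well and preincubated for 24 h. Time-zero plates were TCA-fixed. DMSO-solubilized drug was added at five concentrations (10-fold or ½-log serial dilutions) for 48 h at 37 °C, 5% CO2. Cells were TCA-fixed, stained with 0.4% SRB and read at 515 nm. Percent growth used time-zero, control and test absorbances.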

HCT-15 [3] = experiment: Cytotoxicity against human HCT15 cells assessed as cell growth at 0.01 uM after 48 hrs by sulforhodamine B assay; conditions: HCT-15, 48 h, read-out: Activity
MDA-MB-468 = experiment: Cytotoxicity against human MDA-MB-468 cells assessed as cell growth at 10 uM after 48 hrs by sulforhodamine B assay; conditions: MDA-MB-468, 48 h, read-out: Activity
EKVX = experiment: Cytotoxicity against human EKVX cells assessed as cell growth at 10 uM; conditions: read-out: Activity
Outline: (§3)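 Single-dose NCI-60 screen at 10 µM. Cells were grown in RPMI 1640 with 5% FBS and 2 mM L-glutamine, then treated for 48 h at 37 °C. Protein was measured by SRB staining with absorbance at 515 nm. Percentage growth was recorded, and inhibition percentage was calculated as 100 minus growth percentage.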

Malme-3M = experiment: Growth inhibition of human MALME-3M cells after 48 hrs by sulforhodamine B assay; conditions: for CC50: read-out: LC50 (the source's name)
Outline: (§4)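 NCI 60-cell screen, five-dose mode. Cells grown in RPMI 1640 with 5% FBS and 2 mM L-glutamine and plated at 5000-40,000 cells/well according to doubling time. After 24 h preincubation, a Tz plate was TCA-fixed. Five concentrations (10-fold or 1/2 log dilutions) were applied for 48 h at 37 °C. SRB staining read at 515 nm. IC50 taken from [(Ti-Tz)/(C-Tz)]×100 = 50.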

A549 = experiment: Cytotoxicity against human A549 cells assessed as cell growth at 100 nM after 48 hrs by sulforhodamine B assay; conditions: A549, 48 h, read-out: Activity; outline: as §2
MDA-MB-435 = experiment: Cytotoxicity against human MDA-MB-435 cells assessed as cell growth at 100 nM after 48 hrs by sulforhodamine B assay; conditions: MDA-MB-435, 48 h, read-out: Activity
[4] = Cytotoxicity against human Hs 578T cells assessed as cell growth at 10 uM; conditions: read-out: Activity; outline: as §3
SN12C = experiment: Cytotoxicity against human SN12C cells assessed as cell growth at 0.01 uM after 48 hrs by sulforhodamine B assay; conditions: read-out: Activity
SK-MEL-28 = experiment: Cytotoxicity against human SK-MEL-28 cells assessed as cell growth at 10 uM; conditions: read-out: Activity; outline: as §1
OVCAR-3 [5] = experiment: Growth inhibition of human OVCAR-3 cells after 48 hrs by sulforhodamine B assay; conditions: OVCAR-3, 48 h; for CC50: read-out: LC50 (the source's name); outline: as §4
HT-29 = experiment: Cytotoxicity against human HT-29 cells assessed as cell growth at 10 uM after 48 hrs by sulforhodamine B assay; conditions: HT-29, 48 h, read-out: Activity
SK-OV-3 [6] = experiment: Cytotoxicity against human SKOV3 cells assessed as cell growth at 0.001 uM after 48 hrs by sulforhodamine B assay; conditions: SK-OV-3, 48 h, read-out: Activity
ACHN = experiment: Cytotoxicity against human ACHN cells assessed as cell growth at 10 uM; conditions: read-out: Activity; outline: as §3
IGROV-1 = experiment: Growth inhibition of human IGROV1 cells after 48 hrs by sulforhodamine B assay; conditions: IGROV-1, 48 h; for CC50: read-out: LC50 (the source's name); outline: as §4
SR = experiment: Cytotoxicity against human SR cells assessed as cell growth at 10 uM after 48 hrs by sulforhodamine B assay; conditions: read-out: Activity
NCI-H322M = experiment: Cytotoxicity against human NCI-H322M cells assessed as cell growth at 100 nM after 48 hrs by sulforhodamine B assay; conditions: read-out: Activity
COLO 205 = experiment: Cytotoxicity against human COLO205 cells assessed as cell growth at 1 uM after 48 hrs by sulforhodamine B assay; conditions: COLO 205, 48 h, read-out: Activity; outline: as §2
U-251 = experiment: Growth inhibition of human U251 cells after 48 hrs by sulforhodamine B assay; conditions: U-251, 48 h; for CC50: read-out: LC50 (the source's name); outline: as §4
HOP-92 = experiment: Cytotoxicity against human HOP92 cells assessed as cell growth at 100 nM after 48 hrs by sulforhodamine B assay; conditions: HOP-92, 48 h, read-out: Activity
SK-OV-3 [7] = experiment: Cytotoxicity against human SKOV3 cells assessed as cell growth at 1 uM after 48 hrs by sulforhodamine B assay; conditions: SK-OV-3, 48 h, read-out: Activity
[8] = Cytotoxicity against human Hs 578T cells assessed as cell growth at 10 uM after 48 hrs by sulforhodamine B assay; conditions: read-out: Activity
OVCAR-3 [9] = experiment: Cytotoxicity against human OVCAR-3 cells assessed as cell growth at 10 uM after 48 hrs by sulforhodamine B assay; conditions: OVCAR-3, 48 h, read-out: Activity
SF-268 = experiment: Cytotoxicity against human SF268 cells assessed as cell growth at 100 nM after 48 hrs by sulforhodamine B assay; conditions: SF-268, 48 h, read-out: Activity
SF-539 = experiment: Cytotoxicity against human SF539 cells assessed as cell growth at 0.001 uM after 48 hrs by sulforhodamine B assay; conditions: SF-539, 48 h, read-out: Activity
SK-OV-3 [10] = experiment: Cytotoxicity against human SKOV3 cells assessed as cell growth at 10 uM; conditions: read-out: Activity; outline: as §1
HCT-15 [11] = experiment: Cytotoxicity against human HCT15 cells assessed as cell growth at 10 uM after 48 hrs by sulforhodamine B assay; conditions: HCT-15, 48 h, read-out: Activity

SMILES | growth at 10 µM (SW-620) | growth at 10 µM (NCI-H460) | growth at 10 µM (SK-OV-3 [1]) | growth at 0.001 µM (HCT-15 [2]) | growth at 10 µM (NCI-H522) | growth at 0.1 µM (A498) | growth at 0.01 µM (HCT-15 [3]) | growth at 10 µM (MDA-MB-468) | growth at 10 µM (EKVX) | GI50 (Malme-3M) | TGI (Malme-3M) | CC50 (Malme-3M) | growth at 0.1 µM (A549) | growth at 0.1 µM (MDA-MB-435) | growth at 10 µM [4] | growth at 0.01 µM (SN12C) | growth at 10 µM (SK-MEL-28) | GI50 (OVCAR-3 [5]) | CC50 (OVCAR-3 [5]) | growth at 10 µM (HT-29) | also measured
COc1cc(C)cc(-c2c(-c3ccnc(-c4ccc(N(C)C)cc4)c3)cnn2CC#N)c1 | 11% | -5.33% | 26% | 100% | -52% | 10% | 12% | -59% | 45.8% | 0.0598 µM | > 100 µM | > 100 µM | 10% | -43% | 30.8% | 75% | 42.1% | 0.03 µM | > 100 µM | -48% | growth at 0.001 µM (SK-OV-3 [6]): 102%; growth at 10 µM (ACHN): 22.1%; GI50 (IGROV-1): 0.0608 µM; TGI (IGROV-1): 40.9 µM; CC50 (IGROV-1): > 100 µM; growth at 10 µM (SR): -38%; growth at 0.1 µM (NCI-H322M): 20%; growth at 1 µM (COLO 205): 3%; GI50 (U-251): 0.178 µM; TGI (U-251): > 100 µM; CC50 (U-251): > 100 µM; growth at 0.1 µM (HOP-92): -3%; growth at 1 µM (SK-OV-3 [7]): 36%; growth at 10 µM [8]: 16%; growth at 10 µM (OVCAR-3 [9]): 1%; growth at 0.1 µM (SF-268): 29%; growth at 0.001 µM (SF-539): 104%; growth at 10 µM (SK-OV-3 [10]): -3.63%; growth at 10 µM (HCT-15 [11]): 9%
COc1cc(C)cc(-c2nn(CC#N)cc2-c2ccc(-c3cccc(C(C)=O)c3)nc2)c1 | -11% | 17.4% | -36% | 95% | -40% | 53% | 100% | -53% | 51.6% | 3.76 µM | 96.4 µM | > 100 µM | 91% | 11% | 32% | 88% | 44.7% | 1.34 µM | 8.13 µM | -11% | TGI (OVCAR-3 [5]): 3.3 µM; growth at 0.001 µM (SK-OV-3 [6]): 86%; growth at 10 µM (ACHN): 35.4%; GI50 (IGROV-1): 2.73 µM; TGI (IGROV-1): 10.4 µM; CC50 (IGROV-1): > 100 µM; growth at 10 µM (SR): 28%; growth at 0.1 µM (NCI-H322M): 95%; growth at 1 µM (COLO 205): -55%; GI50 (U-251): 3.17 µM; TGI (U-251): 13.5 µM; CC50 (U-251): > 100 µM; growth at 0.1 µM (HOP-92): 89%; growth at 1 µM (SK-OV-3 [7]): -4%; growth at 10 µM [8]: -57%; growth at 10 µM (OVCAR-3 [9]): -64%; growth at 0.1 µM (SF-268): 91%; growth at 0.001 µM (SF-539): 94%; growth at 10 µM (SK-OV-3 [10]): 10.1%; growth at 10 µM (HCT-15 [11]): 3%
